# Activity calls are given as the source filed them. The rule behind the calls is not given here.
# What was measured:
# [1] = Upregulation of RND3 protein levels in human BxPC-3 cells incubated for 16 hrs by proteomic analysis; type: functional
# Summary of the method: (§1)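 BxPC-3 cells exposed 16 h in triplicate (control, PROTAC) or duplicate (other arms); lysed in RIPA at 4 °C, 75 μg protein per sample. Reduced with DTT (1 h, 55 °C), alkylated with 2-chloroacetamide, acetone-precipitated, trypsin-digested overnight at 37 °C, TMT 10plex labelled, relative quantitation by LC-tandem MS.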
# [2] = biological target: Protein cereblon/Carbohydrate sulfotransferase 14 (Homo sapiens) (UniProt Q96SW2+Q8NCH0); experiment: Protac activity at CRBN/CHST14 in human BxPC-3 cells assessed as CHST14 degradation incubated for 16 hrs by proteomic analysis; type: cell-based
# Summary of the method: (§2)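 TMT 10plex proteomics. […] Samples (75 μg) were reduced with DTT, alkylated with 2-chloroacetamide, acetone-precipitated, trypsin-digested overnight at 37 °C and TMT-labeled for LC-MS/MS relative quantitation.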
# [3] = biological target: T1, Protein cereblon/E3 ubiquitin-protein ligase ZFP91 (Homo sapiens, UniProt Q96SW2+Q96JP5); experiment: Protac activity at CRBN/ZFP91 in human BxPC-3 cells assessed as induction of ZF91 degradation incubated for 24 hrs by western blot analysis; type: cell-based
# Summary of the method: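 BxPC-3 cells treated for 4, 16 or 24 h across a concentration series. ZFP91 immunoblotted against GAPDH; bands quantified by densitometry, DC50 calculated from dose-response curves of the densitometry.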
# [4] = Upregulation of ceramide glucosyltransferase protein levels in human BxPC-3 cells incubated for 16 hrs by proteomic analysis; type: functional
# Summary of the method: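 BxPC-3 cells exposed to compound (2 μM) or DMSO control for 16 h, then lysed in RIPA buffer at 4 °C. Protein quantified by BCA; 75 μg per sample. TMT 10plex labeling: DTT reduction (1 h, 55 °C), 2-chloroacetamide alkylation (30 min, RT), acetone precipitation, overnight trypsin digestion at 37 °C, then LC-tandem MS relative quantitation. Control and treated samples run in triplicate.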
# [5] = biological target: Protein cereblon/Procollagen-lysine,2-oxoglutarate 5-dioxygenase 2 (Homo sapiens) (UniProt Q96SW2+O00469); experiment: Protac activity at CRBN/PLOD2 in human BxPC-3 cells assessed as PLOD2 degradation incubated for 16 hrs by proteomic analysis; type: cell-based; summary of the method: as §2
# [6] = biological target: Protein cereblon/SOSS complex subunit B1 (Homo sapiens) (UniProt Q96SW2+Q9BQ15); experiment: Protac activity at CRBN/NABP2 in human BxPC-3 cells assessed as NABP2 degradation incubated for 16 hrs by proteomic analysis; type: cell-based; summary of the method: as §2
# [7] = Upregulation of DNAJB9 protein levels in human BxPC-3 cells incubated for 16 hrs by proteomic analysis; type: functional; summary of the method: as §1
# [8] = Upregulation of IL1RL1 protein levels in human BxPC-3 cells incubated for 16 hrs by proteomic analysis; type: functional; summary of the method: as §1
# [9] = biological target: Protein cereblon/Cyclin-D1-binding protein 1 (Homo sapiens) (UniProt Q96SW2+O95273); experiment: Protac activity at CRBN/CCNDBP1 in human BxPC-3 cells assessed as CCNDBP1 degradation incubated for 16 hrs by proteomic analysis; type: cell-based; summary of the method: as §2
# [10] = biological target: Protein cereblon/Ubiquitin carboxyl-terminal hydrolase 8 (Homo sapiens) (UniProt P40818+Q96SW2); experiment: Protac activity at CRBN/USP8 in human BxPC-3 cells assessed as USP8 degradation incubated for 16 hrs by proteomic analysis; type: cell-based; summary of the method: as §1
# [11] = Upregulation of Arx protein levels in human BxPC-3 cells incubated for 16 hrs by proteomic analysis; type: functional; summary of the method: as §1
# [12] = biological target: Protein cereblon/Agrin (Homo sapiens) (UniProt Q96SW2+O00468); experiment: Protac activity at CRBN/Agrin in human BxPC-3 cells assessed as Agrin degradation incubated for 16 hrs by proteomic analysis; type: cell-based; summary of the method: as §2
# [13] = biological target: T1, Protein cereblon/E3 ubiquitin-protein ligase ZFP91; experiment: Protac activity at CRBN/ZFP91 in human MIA PaCa-2 cells assessed as ZF91 protein degradation at 0.1 to 0.5 uM incubated for 16 hrs in presence of proteasome inhibitor carfilzomib by western blot analysis; type: cell-based; settings: dose 0.1-0.5 µM
# Target sequence in this assay (Q96JP5 2-570 partner limits assumed): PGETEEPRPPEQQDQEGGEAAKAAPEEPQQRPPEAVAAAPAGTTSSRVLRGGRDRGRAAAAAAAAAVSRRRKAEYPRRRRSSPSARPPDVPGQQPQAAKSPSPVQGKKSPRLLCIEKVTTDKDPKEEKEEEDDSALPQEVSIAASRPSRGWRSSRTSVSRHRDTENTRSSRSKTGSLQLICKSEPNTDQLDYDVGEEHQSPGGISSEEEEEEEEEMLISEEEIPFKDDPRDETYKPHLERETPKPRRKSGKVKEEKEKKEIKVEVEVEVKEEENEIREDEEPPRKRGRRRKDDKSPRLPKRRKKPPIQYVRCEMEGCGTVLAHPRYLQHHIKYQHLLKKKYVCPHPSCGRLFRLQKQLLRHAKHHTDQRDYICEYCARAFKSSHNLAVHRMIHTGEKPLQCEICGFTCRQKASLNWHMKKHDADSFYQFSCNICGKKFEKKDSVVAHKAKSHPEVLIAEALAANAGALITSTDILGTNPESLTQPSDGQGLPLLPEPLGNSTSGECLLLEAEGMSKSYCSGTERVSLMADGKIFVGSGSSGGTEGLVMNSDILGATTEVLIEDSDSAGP
# Target sequence in this assay (Q96SW2 whole entry): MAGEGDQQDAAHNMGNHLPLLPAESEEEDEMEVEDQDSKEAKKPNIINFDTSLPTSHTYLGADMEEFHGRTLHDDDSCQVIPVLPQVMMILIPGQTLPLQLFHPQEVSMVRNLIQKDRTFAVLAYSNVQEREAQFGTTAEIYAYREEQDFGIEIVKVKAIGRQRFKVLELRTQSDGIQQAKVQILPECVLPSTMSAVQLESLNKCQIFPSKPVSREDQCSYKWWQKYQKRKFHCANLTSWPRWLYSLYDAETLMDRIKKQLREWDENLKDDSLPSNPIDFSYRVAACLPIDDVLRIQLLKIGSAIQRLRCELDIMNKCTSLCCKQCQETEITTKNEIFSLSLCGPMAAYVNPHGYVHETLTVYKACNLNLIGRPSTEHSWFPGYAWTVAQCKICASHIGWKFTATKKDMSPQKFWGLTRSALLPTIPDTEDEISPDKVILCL
# [14] = biological target: Protein cereblon/Histone-lysine N-methyltransferase PRDM16 (Homo sapiens) (UniProt Q96SW2+Q9HAZ2); experiment: Protac activity at CRBN/PRDM16 in human BxPC-3 cells assessed as PRDM16 degradation incubated for 16 hrs by proteomic analysis; type: cell-based; summary of the method: as §2
# [15] = biological target: Signal transducer and activator of transcription 3 (Homo sapiens) (UniProt P40763); experiment: Inhibition of STAT3 phosphorylation in human MIA PaCa-2 cells at 0.5 to 1 uM after 16 hrs by western blot analysis; type: cell-based; settings: dose 0.5-1 µM
# Summary of the method: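 Cells were seeded in 6-well plates (BxPC-3 500 × 10^3, MIA PaCa-2 200 × 10^3 cells/well) and exposed to compound for 16 h. Lysis was at 4 °C by sonication in Tris/NaCl/Triton/SDS buffer, pH 7.4, with protease and phosphatase inhibitors. Lysates were run on SDS-PAGE, transferred to PVDF and probed for STAT3, pSTAT3 and NQO1 with GAPDH as loading control. Immunoblots were imaged on an Odyssey system.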
# Protein cereblon/Carbohydrate sulfotransferase 14 (Homo sapiens), sequence (Q8NCH0 whole entry, looked up): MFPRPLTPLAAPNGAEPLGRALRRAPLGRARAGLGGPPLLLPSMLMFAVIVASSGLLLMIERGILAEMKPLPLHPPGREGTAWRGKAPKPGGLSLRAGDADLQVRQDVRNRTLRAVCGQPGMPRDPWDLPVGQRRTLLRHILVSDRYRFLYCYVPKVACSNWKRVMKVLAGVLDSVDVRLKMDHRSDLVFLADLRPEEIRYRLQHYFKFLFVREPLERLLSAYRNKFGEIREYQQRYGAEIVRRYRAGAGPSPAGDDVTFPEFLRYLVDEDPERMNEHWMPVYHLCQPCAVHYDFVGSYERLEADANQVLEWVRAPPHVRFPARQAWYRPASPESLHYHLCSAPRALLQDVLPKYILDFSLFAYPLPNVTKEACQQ
# Protein cereblon/Carbohydrate sulfotransferase 14 (Homo sapiens), sequence (Q96SW2 whole entry, looked up): as the sequence (Q96SW2 whole entry) above
# Protein cereblon/Procollagen-lysine,2-oxoglutarate 5-dioxygenase 2 (Homo sapiens), sequence (O00469 whole entry, looked up): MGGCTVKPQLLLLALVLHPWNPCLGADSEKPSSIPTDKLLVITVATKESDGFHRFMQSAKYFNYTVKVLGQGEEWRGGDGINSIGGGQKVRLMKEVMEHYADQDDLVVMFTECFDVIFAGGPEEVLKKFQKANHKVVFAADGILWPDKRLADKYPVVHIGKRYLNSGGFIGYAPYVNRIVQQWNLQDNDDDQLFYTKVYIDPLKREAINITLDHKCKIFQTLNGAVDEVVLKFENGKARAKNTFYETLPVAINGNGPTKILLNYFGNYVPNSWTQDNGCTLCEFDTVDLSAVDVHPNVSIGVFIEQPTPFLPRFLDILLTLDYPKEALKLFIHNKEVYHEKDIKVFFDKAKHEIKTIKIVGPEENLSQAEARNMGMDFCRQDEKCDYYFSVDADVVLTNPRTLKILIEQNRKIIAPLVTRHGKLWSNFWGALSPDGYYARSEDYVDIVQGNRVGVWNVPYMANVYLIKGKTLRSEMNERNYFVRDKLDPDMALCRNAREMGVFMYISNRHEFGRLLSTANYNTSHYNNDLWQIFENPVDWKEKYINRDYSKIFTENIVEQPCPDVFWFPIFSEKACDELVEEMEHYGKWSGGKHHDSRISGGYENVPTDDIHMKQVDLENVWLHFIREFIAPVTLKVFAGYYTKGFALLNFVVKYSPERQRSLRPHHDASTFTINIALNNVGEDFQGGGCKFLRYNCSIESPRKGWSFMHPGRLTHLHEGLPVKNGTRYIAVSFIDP
# Protein cereblon/Procollagen-lysine,2-oxoglutarate 5-dioxygenase 2 (Homo sapiens), sequence (Q96SW2 whole entry, looked up): as the sequence (Q96SW2 whole entry) above
# Protein cereblon/Ubiquitin carboxyl-terminal hydrolase 8 (Homo sapiens), sequence (P40818 whole entry, looked up): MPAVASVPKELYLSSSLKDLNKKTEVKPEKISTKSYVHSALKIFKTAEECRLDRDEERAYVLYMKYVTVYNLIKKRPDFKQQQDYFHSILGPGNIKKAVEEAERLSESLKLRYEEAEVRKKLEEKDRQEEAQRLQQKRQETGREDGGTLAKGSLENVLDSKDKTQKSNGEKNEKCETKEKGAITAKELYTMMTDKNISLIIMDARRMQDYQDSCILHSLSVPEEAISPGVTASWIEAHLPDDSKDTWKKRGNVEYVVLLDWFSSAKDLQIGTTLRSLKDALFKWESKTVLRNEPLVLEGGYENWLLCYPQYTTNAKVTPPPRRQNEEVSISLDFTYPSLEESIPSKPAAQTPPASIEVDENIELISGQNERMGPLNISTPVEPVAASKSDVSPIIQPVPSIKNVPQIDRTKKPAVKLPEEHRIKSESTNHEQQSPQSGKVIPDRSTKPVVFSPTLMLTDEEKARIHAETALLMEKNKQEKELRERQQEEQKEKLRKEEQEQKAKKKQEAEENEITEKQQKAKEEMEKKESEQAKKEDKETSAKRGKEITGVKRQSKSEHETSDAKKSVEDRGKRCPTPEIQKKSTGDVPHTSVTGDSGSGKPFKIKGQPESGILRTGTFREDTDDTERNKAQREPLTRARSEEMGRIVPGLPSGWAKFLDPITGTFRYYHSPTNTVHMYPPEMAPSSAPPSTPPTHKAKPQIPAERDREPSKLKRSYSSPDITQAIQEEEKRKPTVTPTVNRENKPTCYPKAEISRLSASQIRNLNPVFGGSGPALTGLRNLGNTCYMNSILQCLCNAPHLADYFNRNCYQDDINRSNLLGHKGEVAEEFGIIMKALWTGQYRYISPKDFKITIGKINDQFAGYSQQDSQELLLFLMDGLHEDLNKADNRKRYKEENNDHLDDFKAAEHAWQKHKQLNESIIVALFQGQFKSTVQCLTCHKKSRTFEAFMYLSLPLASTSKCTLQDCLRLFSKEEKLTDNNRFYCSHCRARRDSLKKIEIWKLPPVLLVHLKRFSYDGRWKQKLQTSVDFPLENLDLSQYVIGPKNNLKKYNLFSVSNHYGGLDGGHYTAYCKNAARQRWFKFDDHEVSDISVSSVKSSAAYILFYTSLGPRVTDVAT
# Protein cereblon/Ubiquitin carboxyl-terminal hydrolase 8 (Homo sapiens), sequence (Q96SW2 whole entry, looked up): as the sequence (Q96SW2 whole entry) above
structure (smiles),measurement,setting,value
O=C1CCC(N2C(=O)c3cccc(NCCCCCC4CCN(CCNC(=O)c5cc6c(o5)C(=O)c5ccccc5C6=O)CC4)c3C2=O)C(=O)N1 (stereo not given),log2FC,[1],0.98
same,log2FC,[2],-0.64
same,DC50,[3],60 nM
same,log2FC,[4],0.62
same,log2FC,[5],-0.63
same,log2FC,[6],-0.78
same,log2FC,[7],1.35
same,log2FC,[8],1.24
same,log2FC,[9],-0.59
same,log2FC,[10],-0.59
same,log2FC,[11],1.54
same,log2FC,[12],-0.68
same,Activity,[13],inactive
same,log2FC,[14],-0.6
same,inhibition,[15],inactive

# Source: ChEMBL document CHEMBL4706672 (J Med Chem, 2021)
